An excerpt weighted towards active compounds, which were near 3% of everything screened.
iPSC survival up = enhancers of human iPSC single-cell survival | hiPSC single-cell survival, ATPlite luminescence; 100% = ROCK inhibitor wells, 0% = DMSO | survival enhancement, % at 20 µM | 360,000 tested, 0.044% active; in the data active = survival enhancement above about 18%;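 also: cells exposed to compounds for 16 hours before the ATP read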
Granule exo inh = blocks lytic granule exocytosis. TALL-104 LAMP-1 surface exposure, flow cytometry; cells stimulated with thapsigargin and PMA. inhibition, % at 10 µM. 360,000 tested, 0.66% active;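 active = inhibition above about 55%, limit read from the data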
Apaf1 inhib = blocks human Apaf-1 apoptosome activity | O14727 | reconstituted apoptosome caspase-3 activity, DEVD-Rh110 fluorescence | inhibition, % at 20 µM | 330,000 tested, 0.71% active | AID 489030; active = inhibition of at least 40% at 20 µM;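 also: plate controls were DMSO wells for no effect and DEVD-CHO caspase inhibitor wells for full effect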
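Material: cell-free apoptosome with Apaf-1, procaspase-3 and caspase-9; Buffer or medium: Hepes pH 7.5 with detergent and BSA; Reagent: cytochrome c trigger plus (Z-DEVD)2-Rh110 caspase-3 substrate; Times: compound with Apaf-1, dATP, procaspase-3 30 min, then 50 min reaction, room temperature; Technique: Rh110 fluorescence intensity.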
MPTP inh = blocks calcium-induced mitochondrial swelling; isolated mouse mitochondria, Ca2+ swelling absorbance, 30 min; 360,000 tested, 1.4% active; inhibition, % at 10 µM;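 active = inhibition of 50% or more, scaled per plate between neutral and stimulator controls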;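 also: 0% = DMSO wells given calcium and 100% = 1 mM EGTA wells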
MIN6 prolif = inducers of beta-cell replication in MIN6 cells; 330,000 tested, 0.29% active; MIN6 cells proliferation, ATPlite luminescence, 48 h; cells starved in 0.2% serum; 100% = growth in 10% serum; proliferation, % at 10 µM;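 active = compounds whose signal lies at least 3.5 SD above the mean of all wells on their plate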;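 also: 0% = DMSO-treated cells in low-serum medium and 100% = 10% serum control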
UBC13 polyUb = inhibitors of human UBC13 polyubiquitin chain formation; 330,000 tested, 0.47% active; TR-FRET; inhibition, % at 20 µM; AID 485273; in the data active = inhibition above about 45%, passing the limit was not always enough
Target sequence (P61088 whole entry, looked up): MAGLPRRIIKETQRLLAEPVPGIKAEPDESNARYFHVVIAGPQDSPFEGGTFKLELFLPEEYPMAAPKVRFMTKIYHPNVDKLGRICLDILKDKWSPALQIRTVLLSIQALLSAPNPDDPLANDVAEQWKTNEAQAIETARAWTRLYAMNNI
MPTP counter = mitochondrial membrane potential, counter-screen | shares compounds with MPTP inh | isolated mitochondria, Rhodamine 123 fluorescence | inhibition, % at 10 µM | 5,000 tested, 78% active; in the data active = inhibition above about 22%;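 also: 0% = DMSO vehicle and 100% = positive control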
MPTP abs DR = dose response confirmation of mitochondrial permeability transition pore inhibitors | shares compounds with MPTP inh | IC50, µM | 780 tested, 58% active | isolated mitochondria swelling, absorbance; in the data active = IC50 below about 20 µM
MPTP counter DR = counter-screen for mitochondrial permeability transition pore inhibitors, dose response; isolated mitochondria counterscreen, fluorescence read-out; 780 tested, 49% active; IC50, µM; shares compounds with MPTP inh; AID 651564; in the data active = IC50 below about 80 µM
The depositor's hits bear a star; i = inactive; x = not tested or not shown.

SMILES | iPSC survival up | Granule exo inh | Apaf1 inhib | MPTP inh | MIN6 prolif | UBC13 polyUb | MPTP counter | others
COc1cc(C=O)ccc1OCC(=O)Nc1ccc2c(c1)OCO2 | 0 | 14 | 4 | -1 | -2 | -1 | x
O=S(=O)(c1cccs1)N1CCN(CC(O)COc2cc(Cl)ccc2Cl)CC1 (stereo not drawn) | -3 | 8 | 17 | 87* | -4 | 6 | 91*
COc1ccc(C(CCNCc2ccc(F)cc2)c2ccc(F)cc2)cc1 (stereo not drawn) | -3 | 11 | 12 | 4 | -6 | 19 | x
Cc1ccc(C2C(C#N)=C(N)SC(N)=C2C#N)cc1 | 0 | 1 | x | 54* | x | x | 67*
O=C(CSc1nnc2n1CCCN2C(=S)Nc1ccc(Cl)cc1)c1ccccc1 | 0 | 0 | 15 | 84* | -4 | -12 | 89*
Cc1ccccc1-n1ncc2c(SCC(=O)NC3CCCC3)ncnc21 | -1 | 34 | -1 | 80* | 0 | -1 | 28*
Cc1ccc(CCNc2ncnc(Cl)c2N)cc1 | -2 | 1 | x | 101* | x | x | 108*
CC(=O)c1ccc(NC(=O)Nc2ccc(Br)cc2C)cc1 | -3 | 0 | 10 | 90* | -2 | 6 | 97*
CN1CCc2nc(SCC(=O)Nc3ccc(OC(F)(F)F)cc3)c(C#N)c(-c3cccs3)c2C1 | 2 | -2 | 23 | 1 | -5 | -2 | x
Cc1ccc(NC(=O)CSc2nn(-c3ccccc3)c(=S)s2)cc1S(=O)(=O)N(C)C | -2 | 5 | 24 | 98* | -3 | -12 | 76*
O=C(NC(NC(=S)Nc1c(Cl)cc(Cl)cc1Cl)C(Cl)(Cl)Cl)OCc1ccccc1 (stereo not drawn) | 1 | 9 | 21 | 78* | -6 | -6 | 63*
COc1ccc(NC(=O)CSc2ncccc2C(=O)OC(C)C)cc1OC | 9 | 0 | -6 | 71* | -5 | 0 | 60*
CC(C)CSC1=NSC2=NC(=O)/C(=C\c3cccs3)C(=N)N12 | -2 | 1 | -39 | 100* | -3 | -15 | 93*
CCOc1ccc(NC(=O)c2ccc3[nH]c(=O)c(=O)[nH]c3c2)cc1 | 0 | 1 | -9 | 1 | -1 | 2 | x
CCCNC(=O)C1(C)CCCN(CC(=O)c2ccccc2OC)C1 (stereo not drawn) | 1 | 11 | x | 0 | x | x | x
N/C(=N\OC(=O)Nc1ccccc1)c1cccc(C(F)(F)F)c1 | 0 | 4 | -8 | -1 | 4 | 3 | x
Cc1ccc(NC(=O)CC(O)(C(F)(F)F)C(F)(F)F)cc1 | -1 | -2 | 10 | 64* | -5 | -10 | 82*
NC(=O)C1CCN(CC(O)COc2ccc(-c3ccccc3)cc2)CC1 (stereo not drawn) | 1 | 23 | 6 | 0 | -2 | 7 | x
CCOC(=O)C1(Cc2ccccc2)CCCN(Cc2cnn(CC)c2)C1 (stereo not drawn) | -1 | -8 | 2 | 64* | 1 | 0 | -2 | MPTP abs DR=>100;MPTP counter DR=>80
COc1ccc2nc3n(c(=O)c2c1)-c1ncccc1C(=O)NC3CC(C)C (stereo not drawn) | -2 | -1 | x | -1 | x | x | x
O=[N+]([O-])c1cc(Cl)ccc1NCCNc1ncc(C(F)(F)F)cc1Cl | -2 | -4 | 4 | 1 | -3 | -32 | x
COc1cc(Cl)cc2c1Sc1ccccc1/C2=C/CCN(C)C | -2 | 0 | 12 | 82* | -4 | 22 | -4
COC(=O)c1cc(=O)nc(NN=C2c3ccccc3-c3ccccc32)s1 | -1 | -5 | x | 58* | x | x | 51*
CCCCCCCCC[n+]1cccc2c3ccccc3ccc21 | -1 | 56* | 33 | 89* | -8 | 28 | 117*
CCCCN(C)CC(O)Cn1cc(/C=C/C(=O)c2cccs2)c2ccccc21 (stereo not drawn) | -4 | 44 | x | 0 | x | x | x
SMILES | iPSC survival up | Granule exo inh | Apaf1 inhib | MPTP inh | MIN6 prolif | UBC13 polyUb | MPTP counter | others
Cc1nc(NS(=O)(=O)c2ccc(Cl)s2)c2c3c(sc2n1)CCCC3 | 1 | 3 | 3 | 84* | -6 | -4 | 77*
CCCCCCCn1c(=N)n(CC(=O)c2ccco2)c2ccccc21 | -6 | 7 | 0 | 83* | -4 | 29 | 41*
CC(C(=O)Nc1ccc(F)c(F)c1F)N(C)Cc1cccs1 (stereo not drawn) | 0 | 22 | 12 | 2 | -4 | -3 | x
CC(C)(C)OC(=O)NCc1ccc(CNC(=O)c2[nH]cnc2C(=O)NC2CCN(C(=O)OC(C)(C)C)CC2)cc1 | 0 | 5 | 24 | 0 | -5 | 0 | x
O=C(COC(=O)c1cc(S(=O)(=O)N2CCCCC2)ccc1N1CCOCC1)c1ccccc1Cl | -1 | 8 | x | -1 | x | x | x
COc1ccc(CCNS(=O)(=O)c2ccc(Br)cc2)cc1OC | 0 | -20 | 0 | 0 | 1 | 1 | x
COCc1c(C#N)c(NCc2cc(OC)c(OC)c(OC)c2)nc(C)c1[N+](=O)[O-] | 0 | -6 | -1 | 75* | -2 | -3 | 34*
CC1=NN(c2ccccc2)C(=O)/C1=C\c1sccc1C | 0 | -13 | 28 | 1 | 0 | -19 | x
COc1ccccc1NC(=O)C1CCN(S(=O)(=O)c2ccc3c(c2)NC(=O)C(C)S3)CC1 (stereo not drawn) | 0 | 0 | 9 | 1 | 2 | 0 | x
CCOC(=O)N1CCN(S(=O)(=O)c2ccc(C(=O)Nc3nc4ccc(F)cc4s3)cc2)CC1 | -1 | 3 | -23 | 62* | -2 | -6 | 1 | MPTP abs DR=i;MPTP counter DR=6.3*
O=C(C[n+]1cnn(CC(=O)c2ccc(Cl)cc2Cl)c1)c1ccc([N+](=O)[O-])cc1 | -1 | -4 | x | 58* | x | x | -15 | MPTP abs DR=7.1*;MPTP counter DR=>80
COc1cccc(NC(=O)COc2ccc(C(=S)N3CCN(C)CC3)cc2OC)c1 | 0 | 2 | 13 | -1 | -3 | 0 | x
CC(On1c(-c2ccccc2)nc2ccc(Cl)cc21)C(=O)O (stereo not drawn) | 3 | -3 | -2 | 0 | 0 | -4 | x
CCCNC(=O)C1(C)CCCN(Cc2c(F)cccc2F)C1 (stereo not drawn) | -1 | 2 | x | -1 | x | x | x
CN(c1ccccc1)S(=O)(=O)c1cccc(NC(=O)c2cccc(C#N)c2)c1 | 0 | -1 | 15 | 7 | -4 | 0 | x
Cn1c(=O)c2c(SCC(=O)N3CCCc4ccccc43)nc(CC(C)(C)C)nc2n(C)c1=O | -1 | 3 | 28 | 62* | -8 | 1 | -7
